Bioassay records (PubChem BioAssay)
PfG6PD inh: PfG6PD (Plasmodium falciparum) enzyme inhibition. AID 504690. inhibition, % at 20 µM. 350,000 tested, 0.78% active. PfGluPho enzyme, NADPH resazurin-diaphorase fluorescence;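 active = inhibition reaching at least a set limit at 20 µM in the primary screen, cut at about 59% in these data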;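 also: 0% = DMSO wells with substrate and 100% = DMSO wells lacking glucose-6-phosphate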
MC4R barr agon: agonists of human melanocortin 4 receptor (MC4R) beta-arrestin; AID 540308; U2OS MC4R beta-arrestin complementation, luminescence; percent of melanotan II response, DMSO zero; activation, % at 8.9 µM; 360,000 tested, 0.98% active; P32245;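 active = activation above a per-plate cutoff, the mean activation of sample wells on that plate plus 3 SD, cut at about 8% in these data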
MC4R antag cAMP: human MC4R antagonism in cAMP assay. P32245. 360,000 tested, 0.48% active. MC4R-expressing cells, MTII-stimulated cAMP, LANCE TR-FRET. inhibition, % at 6.5 µM;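 active = inhibition above its plate's cutoff, the mean of tested wells on that plate plus 3 SD, cut at about 29% in these data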;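 also: 0% = Melanotan II alone and 100% = Melanotan II plus saturating MCL0020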
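System – human MC4R-expressing U2OS cells · Also added – Melanotan II · Dosing – one concentration, 6.5 µM nominal · Timing – 30-min compound, 1-h challenge, 1-h detection, room temperature · Measured by – Eu-cAMP/anti-cAMP TR-FRET, emission 671 nm · Replicates – singlicate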
ABHD5-PLIN5 inh: ABHD5-PLIN5 protein interaction inhibition; Split G. princeps luciferase complementation, luminescence, 4 h; inhibition, % at 4 µM; 360,000 tested, 0.78% active; AID 602281;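 active = inhibition above the mean inhibition across every tested compound plus 3 SD, cut at about 22% in these data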;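 also: 0% = DMSO only wells and the 100% control is not disclosed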
B2AR ag: agonists of human beta-2 adrenergic receptor inducing internalization; AID 504454; P07550; Am2.2-beta2AR cells, FAP receptor internalization, flow cytometry; 340,000 tested, 0.43% active; response, % (concentration not given with the values);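 active = response above a set limit, near 3 SD of response in nonfluorescent compounds, cut at about 42% in these data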
Target sequence (P07550 whole entry, looked up): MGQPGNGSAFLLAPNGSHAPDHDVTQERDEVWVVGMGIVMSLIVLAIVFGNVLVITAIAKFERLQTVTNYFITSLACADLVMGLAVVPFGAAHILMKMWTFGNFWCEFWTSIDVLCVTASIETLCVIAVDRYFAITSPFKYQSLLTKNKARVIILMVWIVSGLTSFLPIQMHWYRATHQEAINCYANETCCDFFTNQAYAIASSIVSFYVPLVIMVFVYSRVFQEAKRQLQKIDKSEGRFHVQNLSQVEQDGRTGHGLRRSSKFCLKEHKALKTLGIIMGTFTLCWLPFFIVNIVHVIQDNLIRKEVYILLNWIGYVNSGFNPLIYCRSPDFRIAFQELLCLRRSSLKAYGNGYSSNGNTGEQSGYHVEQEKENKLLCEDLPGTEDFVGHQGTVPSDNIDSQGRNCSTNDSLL
PfG6PD confirm: confirmation of Plasmodium falciparum G6PD inhibitors; inhibition, % at 20 µM; 2,400 tested, 34% active; AID 504753; recombinant PfGluPho, NADPH-diaphorase-resazurin fluorescence; shares compounds with PfG6PD inh;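 active = inhibition of at least 50% at 20 µM in any single replicate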;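 also: 0% = DMSO with substrate and 100% = DMSO lacking glucose-6-phosphate substrate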
Diaphorase 10uM: diaphorase inhibition or oxidation at 10 uM NADPH; 820 tested, 39% active; AID 504862; inhibition, % at 20 µM; diaphorase-coupled resazurin reduction, fluorescence, NADPH 10 uM; shares compounds with PfG6PD inh;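 active = average inhibition reaching 50% or more with the compound at 20 µM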;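 also: resorufin red fluorescence formed as diaphorase reduces resazurin using NADPH; 0% = DMSO with enzyme and 100% = DMSO without enzyme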
Diaph ctr 30uM: counter-screen for P. falciparum G6PD inhibitors: diaphorase inhibitors, oxidizers; shares compounds with PfG6PD inh; Diaphorase/resazurin coupled assay, resorufin fluorescence, 30 uM NADPH; inhibition, % at 20 µM; 820 tested, 29% active;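 active = inhibition averaging 50% or more, tested at 20 µM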;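 also: 0% = DMSO with enzyme and 100% = DMSO wells lacking diaphorase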
Active calls of the source: *; . = not tested or not shown. In the library only some 3% were active in any assay of this set; here they are far more common.

SMILES	PfG6PD inh	MC4R barr agon	MC4R antag cAMP	ABHD5-PLIN5 inh	B2AR ag	PfG6PD confirm	others
Cc1nc2ccc(C(=O)OCc3ccccc3Br)cc2nc1C	-15	-1	2	0	-1	.
CCn1c(N)c(C(=O)NC)sc1=S	80*	1	25	2	5	50*	Diaphorase 10uM=-27;Diaph ctr 30uM=-20
CSc1nc(C)cc(C)c1C#N	0	0	5	4	5	.
COc1ccccc1-c1oc2ccccc2c1-c1ccc2cc[nH]c2c1	63*	-1	7	-8	-4	-11
COc1cccc(C2(c3cccc(OC)c3)CC2C(=O)Nc2ccccc2Cl)c1 (centres undefined)	88*	-3	5	3	5	37
COc1ccc(N2CC(C(=O)N3CCN(Cc4ccc5c(c4)OCO5)CC3)CC2=O)cc1 (centres undefined)	3	0	0	-5	3	.
O=C(Cc1ccccc1)NCC(=O)OCC(=O)c1ccc([N+](=O)[O-])cc1	68*	-2	3	-11	2	67*	Diaphorase 10uM=-2;Diaph ctr 30uM=-6
CC(C)S(=O)(=O)c1csc(NC(=O)Nc2cc(Cl)ccc2Cl)c1Cl	86*	5	14	0	-1	4
Cc1c(N=C2C=C(Br)C(=O)C(Br)=C2)c(=O)n(-c2ccccc2)n1C	98*	-3	-1	-18	1	103*	Diaphorase 10uM=38;Diaph ctr 30uM=11
Cc1ccc(O)c(N=Cc2ccc(C)s2)c1	67*	-1	-1	-9	0	20
CCc1nnc(N/N=C/c2c(C)[nH]c3ccccc23)n1N	60*	3	4	-38	7	38
COCCNC(=O)c1ccc(C2SCC(=O)N2CCc2ccccc2)cc1 (centres undefined)	20	-2	12	-7	2	.
Cc1cc(Cl)ccc1NC(=S)NCCN1CCOCC1	-11	-2	7	-2	1	.
COc1ccccc1NS(=O)(=O)c1cc(NC(=O)c2cccs2)ccc1N1CCCCC1	-3	-1	1	-1	-2	.
C=C1CCC2C(C)(C)[C@H](O)CC[C@@]2(C)[C@@H]1COc1cc(=O)oc2ccccc12 (some centres undefined)	10	3	3	1	-4	.
O=C(CSc1ccc(Cl)cc1)N/N=C/c1cccnc1	63*	-2	11	0	-6	36
Oc1ccc(-c2sc(Nc3ccccc3)n[n+]2-c2ccc(F)cc2)cc1	2	0	18	-11	-3	.
COc1ccc(CCn2c(NN)nc3c2c(=O)[nH]c(=O)n3C)cc1	103*	-1	-8	-2	-10	88*	Diaphorase 10uM=-6;Diaph ctr 30uM=-2
COc1ccc(C(=O)Nc2ccc(O)c3ccccc23)cc1	30	-1	8	1	5	.
COc1ccc(C(=O)Nc2sc3c(c2C(=O)O)CC(C)(C)OC3)cc1	91*	1	21	2	1	48*	Diaphorase 10uM=40;Diaph ctr 30uM=45
Cc1nc2c(=O)[nH]c(=S)n(C)c2nc1C	65*	-1	4	-6	-2	35
CCN1CCCC1CNC(=O)c1ccc2c(c1)NC(=O)/C(=C\c1ccccc1Cl)S2 (centres undefined)	118*	-1	-2	2	.	105*	Diaphorase 10uM=-13;Diaph ctr 30uM=-12
NC(=O)CC(NC(=O)Cc1ccc(Cl)cc1)c1ccc(N2CCN(c3ccccn3)CC2)c([N+](=O)[O-])c1 (centres undefined)	-3	0	13	8	25	.
O=c1c2ccccc2sn1-c1cccc(Cl)c1	128*	-1	2	-7	.	104*	Diaphorase 10uM=-11;Diaph ctr 30uM=3
CC(Oc1ccc([N+](=O)[O-])cc1)C(=O)NCC1CCCO1 (centres undefined)	-1	-1	17	3	0	.
SMILES	PfG6PD inh	MC4R barr agon	MC4R antag cAMP	ABHD5-PLIN5 inh	B2AR ag	PfG6PD confirm	others
Cc1cccc(NC(=O)C2Cc3ccccc3CN2C(=O)OCc2ccccc2)c1C (centres undefined)	-1	.	.	.	-3	.
O=C(c1ccc(Cl)cc1)c1ccccc1C(=O)N1CCOCC1	63*	-2	6	-5	-9	11
NS(=O)(=O)c1cc(C(=O)N2CCNC(=O)C2)ccc1Cl	9	-1	7	8	0	.
CNc1nc(-c2ccccc2)[n+](-c2ccc(C)cc2)s1	108*	1	22	0	13	107*	Diaphorase 10uM=-25;Diaph ctr 30uM=-13
Cc1cc2c(N)cccc2nn1	100*	2	-8	-12	13	4
Cc1onc(-c2ccccc2)c1C(=O)Nc1nnc(COc2ccc(Cl)cc2)s1	78*	2	9	4	9	49
COc1ccc(CNc2ncc(-c3cccc([N+](=O)[O-])c3)n2C)c(OC)c1OC	-13	1	9	-11	-1	.
O=C1c2ccccc2C(=O)c2c1cccc2N(CCO)CCO	12	-2	-12	0	-2	.
COc1cccc(C(NC(C)=O)c2nc(-c3cnn(C)c3)cs2)c1 (centres undefined)	.	-1	7	4	.	.
COc1cc(/C=C(\C#N)c2ccccn2)ccc1OCc1ccccc1Cl	-6	0	8	-1	9	.
O=C(NCC(O)c1ccccc1)c1ccccc1 (centres undefined)	1	-1	16	-5	5	.
COc1ccc(CSCC(=O)N/N=C/c2ccccc2OCc2ccccc2)cc1	89*	5	13	8	0	20
CCOc1cccc2sc(N(CCCN(C)C)C(=O)c3ccc(S(=O)(=O)N4CCc5ccccc5C4)cc3)nc12	-6	0	6	19	15	.
Cc1cccc(NC(=O)c2ncn3c2C(=O)N[C@H](C)C3)c1	.	.	.	0	.	.
